In ChEMBL document CHEMBL1123747, “N-methyl derivatives of the 5-HT2 agonist 1-(4-bromo-2,5-dimethoxyphenyl)-2-aminopropane” (J Med Chem, 1987):
Activity calls are given as the source filed them. No cut-off for these calls is given here.

Tests used:
Rattus norvegicus [1] = species on record: Rattus norvegicus; assay: The mean responses per minute during the 2.5 min extinction session in the stimulus-generation studies was calculated at dose 2.0 mg / kg; assay type: functional
Outline: (§1)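 Rats were trained on a two-lever drug-versus-saline discrimination (0.2 mg/kg ip training dose, VI 15-s, food reward). Challenge doses were given ip 15 min before a 2.5-min extinction test, in random order, to groups of 3–6 rats, with at least three training sessions between tests. Response rate is responses per minute over the extinction session.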

Rattus norvegicus [2] = species on record: Rattus norvegicus; assay: The mean responses per minute during the 2.5 min extinction session in the stimulus-generation studies was calculated at dose 2.2 mg / kg; assay type: functional; outline: as §1
Rattus norvegicus [3] = species on record: Rattus norvegicus; assay: The mean responses per minute during the 2.5 min extinction session in the stimulus-generation studies was calculated at dose 7.5 mg / kg; assay type: functional; outline: as §1
Rattus norvegicus [4] = species on record: Rattus norvegicus; assay: The number of responses made on the (R)(-)-DOB appropriate level as a percent of total responses made during the 2.5 min extinction session in the stimulus-generation studies was calculated at dose 6.0 mg / kg; assay type: functional
Outline: (§2)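 Male Sprague-Dawley rats (n = 6) were trained on a two-lever operant task for sweetened-milk reward to discriminate 0.2 mg/kg (R)-(-)-DOB-HCl ip from 1.0 mL/kg 0.9% saline, with a VI 15-s schedule and 15-min sessions. Test doses were given ip 15 min before a 2.5-min extinction session, in random order, to groups of 3-6 rats. Read-out was % drug-lever responses; fewer than five total responses counted as disrupted.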

Rattus norvegicus [5] = species on record: Rattus norvegicus; assay: The compound was tested for effective dose ( ED 50) against stimulus generation with rats trained to discriminate (R) (-)-DOB from saline.; assay type: functional
Outline: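 Male Sprague-Dawley rats (n = 6) on a two-lever operant task for sweetened milk, VI 15-s schedule. Trained to discriminate 0.2 mg/kg ip training drug from 1.0 mL/kg 0.9% saline, 15 min pre-session. Test doses were given ip in random order to groups of 3–6, with 15-min pretreatment and a 2.5-min extinction session. ED50 was calculated from dose-response data.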

Rattus norvegicus [6] = species on record: Rattus norvegicus; assay: The number of responses made on the (R)(-)-DOB appropriate level, generation studies was calculated at dose 7.8 mg / kg; assay type: functional; outline: as §2
Rattus norvegicus [7] = species on record: Rattus norvegicus; assay: The number of animals responding per number of animals receiving the drug(1/4) in the stimulus-generation studies was calculated at dose 8.5 mg / kg; assay type: functional
Outline: (§3)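 Male Sprague-Dawley rats were trained to discriminate 0.2 mg/kg ip training drug from saline (two levers, VI 15-s, milk reward). Test doses were given ip 15 min pre-session in random order to groups of 3–6. In the 2.5-min extinction session, rats making fewer than five total responses were counted as disrupted. N is animals responding over animals dosed.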

Rattus norvegicus [8] = species on record: Rattus norvegicus; assay: The mean responses per minute during the 2.5 min extinction session in the stimulus-generation studies was calculated at dose 4.0 mg / kg; assay type: functional; outline: as §1
[9] = target: T1, Serotonin 2 (5-HT2) receptor (Rattus norvegicus, UniProt P30994+P08909+P14842); assay: Affinity towards [3H]- ketanserin-labeled 5-hydroxytryptamine 2 receptor sites in rat cortical homogenates
Outline: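 Label was 0.4 nM [3H]ketanserin, with 11 competitor concentrations run in triplicate and nonspecific binding defined by 1 μM cinanserin. Bound ligand was filtered onto glass fibre and counted by scintillation. IC50 came from nonlinear regression; Ki = IC50/(1+[D]/KD).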

Rattus norvegicus [10] = species on record: Rattus norvegicus; assay: The number of animals responding per number of animals receiving the drug(3/5) in the stimulus-generation studies was calculated at dose 6.0 mg / kg; assay type: functional; outline: as §3
Rattus norvegicus [11] = assay: The number of animals responding per number of animals receiving the drug in the stimulus-generation studies was calculated at dose 2.2 mg/kg; assay type: functional; outline: as §3
Rattus norvegicus [12] = species on record: Rattus norvegicus; assay: The number of responses made on the (R)(-)-DOB appropriate level, generation studies was calculated at dose 4.0 mg / kg; assay type: functional; outline: as §2
Rattus norvegicus [13] = species on record: Rattus norvegicus; assay: The number of responses made on the (R)(-)-DOB appropriate level, generation studies was calculated at dose 7.5 mg / kg; assay type: functional; outline: as §2
Rattus norvegicus [14] = species on record: Rattus norvegicus; assay: The number of animals responding per number of animals receiving the drug(3/5) in the stimulus-generation studies was calculated at dose 7.8 mg / kg; assay type: functional; outline: as §3
[15] = target: T1, Serotonin 2 (5-HT2) receptor; assay: Affinity towards [3H]- DOB -labeled 5-hydroxytryptamine 2 receptor sites in rat cortical homogenates
Rattus norvegicus [16] = species on record: Rattus norvegicus; assay: The number of animals responding per number of animals receiving the drug(3/5) in the stimulus-generation studies was calculated at dose 7.5 mg / kg; assay type: functional; outline: as §3
Rattus norvegicus [17] = species on record: Rattus norvegicus; assay: The mean responses per minute during the 2.5 min extinction session in the stimulus-generation studies was calculated at dose 7.8 mg / kg; assay type: functional; outline: as §1
Rattus norvegicus [18] = species on record: Rattus norvegicus; assay: The mean responses per minute during the 2.5 min extinction session in the stimulus-generation studies was calculated at dose 6.0 mg / kg; assay type: functional; outline: as §1
Rattus norvegicus [19] = species on record: Rattus norvegicus; assay: The number of responses made on the (R)(-)-DOB appropriate level, generation studies was calculated at dose 2.0 mg / kg; assay type: functional; outline: as §2
Rattus norvegicus [20] = species on record: Rattus norvegicus; assay: The number of responses made on the (R)(-)-DOB appropriate level, generation studies was calculated at dose 8.5 mg / kg; NR means not responding; assay type: functional, organism-based; parameters: dose 8.5 mg / kg; outline: as §2
Rattus norvegicus [21] = species on record: Rattus norvegicus; assay: The number of animals responding per number of animals receiving the drug(4/6) in the stimulus-generation studies was calculated at dose 4.0 mg / kg; assay type: functional; outline: as §2
Rattus norvegicus [22] = species on record: Rattus norvegicus; assay: The number of animals responding per number of animals receiving the drug(3/4) in the stimulus-generation studies was calculated at dose 0.3 mg / kg; assay type: functional
Rattus norvegicus [23] = species on record: Rattus norvegicus; assay: The number of responses made on the (R)(-)-DOB appropriate level as a percent of total responses made during the 2.5 min extinction session in the stimulus-generation studies was calculated at dose 2.2 mg / kg; assay type: functional; outline: as §2

COc1cc(CC(C)N(C)C)c(OC)cc1Br (stereo not drawn)
Response rate (Rattus norvegicus [1]): 14.6 | Response rate (Rattus norvegicus [2]): 14.8 | Response rate (Rattus norvegicus [3]): 6.8 | Responding (Rattus norvegicus [4]): 38% | ED50 (Rattus norvegicus [5]): 5.36 mg/kg | Responding (Rattus norvegicus [6]): 86% | No. of animals responding/animals receiving drug (Rattus norvegicus [7]): 1 | Response rate (Rattus norvegicus [8]): 10.1 | Ki [9]: 380 nM | No. of animals responding/animals receiving drug (Rattus norvegicus [10]): 3 | No. of animals responding/animals receiving drug (Rattus norvegicus [11]): 5 | Responding (Rattus norvegicus [12]): 29% | Responding (Rattus norvegicus [13]): 64% | No. of animals responding/animals receiving drug (Rattus norvegicus [14]): 3 | Ki [15]: 94 nM | No. of animals responding/animals receiving drug (Rattus norvegicus [16]): 3 | Response rate (Rattus norvegicus [17]): 4.5 | Response rate (Rattus norvegicus [18]): 8.1 | Responding (Rattus norvegicus [19]): 23% | Responding (Rattus norvegicus [20]): inactive | No. of animals responding/animals receiving drug (Rattus norvegicus [21]): 4 | No. of animals responding/animals receiving drug (Rattus norvegicus [22]): 3 | Responding (Rattus norvegicus [23]): 6%
